Screening results as filed in PubChem.
PG9 Ab binder: binds the HIV-1 gp120 antibody PG9. TR-FRET gp120-PG9 antibody binding. inhibition, % at 6.7 µM. 360,000 tested, 0.43% active; in the data active means inhibition above about 8.5%
Arrestin-AP2 inh: blocks beta-arrestin peptide binding to AP2 adaptin; FITC-arrestin peptide / GST-AP2 beads, flow cytometry; AP2 beta2 appendage carries R879A mutation; inhibition, % at 10 µM; 340,000 tested, 0.31% active; AID 504490;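 active means inhibition above a set limit, near 3 SD of compounds lacking own fluorescence, cut at about 54% in these data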;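 further: plate controls were DMSO wells for no effect and 5 µM unlabelled arrestin peptide for full effect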
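Assay system: GST-AP2 R879A bound to glutathione beads, E. coli-expressed; Medium: PBS with 0.05% Tween 20 and 0.1% BSA; Also added: fluorescein-tagged arrestin peptide at 50 nM final; Timing: 12 min plus 1 h, RT; Measured by: flow cytometry, FL1 (488/535 nm); Evaluation: percent drop in bead-associated FITC signal.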
iPSC survival up: increases survival of single human iPS cells. hiPSC single-cell survival, ATPlite luminescence; 100% = ROCK inhibitor wells, 0% = DMSO. survival enhancement, % at 20 µM. 360,000 tested, 0.044% active. AID 602274; in the data active means survival enhancement above about 18%;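 further: cells exposed to compounds for 16 hours before the ATP read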
ABCB6 inh 2: human ABCB6 transporter inhibition; Q9NP58; K562-ABCB6 porphyrin accumulation, flow cytometry, 1 h; hits give low values; fluorescence ratio to DMSO, % at 10 µM; 360,000 tested, 0.19% active;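 active means fluorescence ratio to DMSO below 75%, the collection mean minus 3 SD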;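 further: signal is porphyrin accumulated inside mitochondria; 100% equals median channel fluorescence of DMSO control wells; lower ratio means ABCB6 inhibition with less porphyrin fluorescence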
Target sequence (Q9NP58 whole entry, looked up): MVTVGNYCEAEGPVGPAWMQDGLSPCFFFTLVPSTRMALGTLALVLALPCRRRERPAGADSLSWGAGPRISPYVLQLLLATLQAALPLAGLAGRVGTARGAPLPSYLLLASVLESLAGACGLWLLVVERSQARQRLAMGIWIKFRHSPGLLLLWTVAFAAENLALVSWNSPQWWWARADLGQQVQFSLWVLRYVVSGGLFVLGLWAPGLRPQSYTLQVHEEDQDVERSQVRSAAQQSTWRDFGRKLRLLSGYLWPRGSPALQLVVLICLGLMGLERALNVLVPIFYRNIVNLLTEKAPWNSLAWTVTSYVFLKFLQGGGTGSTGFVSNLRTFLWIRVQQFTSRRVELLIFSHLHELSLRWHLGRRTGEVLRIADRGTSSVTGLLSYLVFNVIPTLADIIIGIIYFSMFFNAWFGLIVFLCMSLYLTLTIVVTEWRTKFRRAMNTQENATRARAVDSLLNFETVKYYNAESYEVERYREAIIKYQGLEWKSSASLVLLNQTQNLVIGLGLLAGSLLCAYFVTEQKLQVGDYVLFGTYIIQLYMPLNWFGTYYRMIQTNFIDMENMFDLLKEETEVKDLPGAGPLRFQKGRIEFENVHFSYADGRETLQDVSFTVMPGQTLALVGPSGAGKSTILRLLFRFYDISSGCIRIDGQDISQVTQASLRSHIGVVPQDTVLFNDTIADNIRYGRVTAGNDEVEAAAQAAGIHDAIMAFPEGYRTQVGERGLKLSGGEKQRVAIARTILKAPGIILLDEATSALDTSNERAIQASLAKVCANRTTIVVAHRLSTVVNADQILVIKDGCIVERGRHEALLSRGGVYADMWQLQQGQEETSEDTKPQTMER
ABCB6 inh CP1: blocks the human ABCB6 transporter; AID 602430; shares compounds with ABCB6 inh 2; ratio response (% of DMSO), % at 10 µM; 700 tested, under 10 active; K562-ABCB6 porphyrin accumulation, flow cytometry, 1 h; hits give low values;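 active means repeat-averaged ratio response below 75% of DMSO, the collection mean minus 3 SD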;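 further: median porphyrin fluorescence at 575 nm with 488 nm excitation from mitochondria; lower ratio means less porphyrin signal so ABCB6 inhibition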
Numbers without * were called inactive; · = not tested or not shown. This is a sample that favours compounds with a hit; in the whole collection about 0.89% have one here.

SMILES | PG9 Ab binder | Arrestin-AP2 inh | iPSC survival up | ABCB6 inh 2 | ABCB6 inh CP1
COC(=O)C1=C(C)N(Cc2ccc(Br)cc2)C(=S)NC1c1cccc(F)c1 (stereo not given) | 0 | · | · | · | ·
O=C(COC(=O)CCCC1=NS(=O)(=O)c2ccccc2N1)Nc1ccc(Br)cc1 | 1 | -10 | 0 | 104 | 97
O=C(COc1ccccc1Br)NC1CC1 | -3 | 1 | 0 | 99 | ·
CCC(C(=O)O)n1nc(-c2ccccc2)c2cc(Cl)ccc21 (stereo not given) | 1 | 13 | 2 | 100 | ·
CCCNC(=O)Cn1cnc2sc(C(=O)Nc3cc(OC)c(OC)c(OC)c3)c(C)c2c1=O | · | 35 | 0 | 101 | 97
Cc1cccc(OCC(O)CNC(=O)c2ccccc2C(=O)O)c1 (stereo not given) | -2 | 6 | -2 | 93 | ·
CCC(C)c1c(O)nc(SCC(=O)N2CCCCC2)[nH]c1=O (stereo not given) | -1 | -9 | 0 | 52* | 99
CS(=O)(=O)Nc1ccccc1-c1cccc2nccn12 | -1 | · | 0 | 68* | 100
COc1ccc(CNC(=O)CSc2nnc(C)s2)cc1 | -1 | 3 | 0 | 74* | 97
COc1ccc(CCNC(=O)CSc2nc3sc(C(=O)O)c(C)c3c(=O)[nH]2)cc1OC | -3 | 8 | 0 | 105 | ·
O=C(CN1C(=O)c2cccc3cccc1c23)N1CCN(c2ccc(F)cc2)CC1 | 0 | 3 | -1 | 60* | 104
CCOC(=O)N1CCN(S(=O)(=O)c2ccc(F)c(C(=O)Nc3cccc(C)c3C)c2)CC1 | 1 | 29 | 0 | 72* | 99
CC1(C(=O)NS(=O)(=O)c2ccccc2)CCN1C(=O)CCc1ccc(Cl)cc1Cl (stereo not given) | 2 | · | 1 | 96 | 98
O=C(O)c1ccc(CSCc2ccco2)cc1 | -2 | -4 | 5 | 74* | 99
COc1ccc(NC(=O)CSc2nnc(-c3ccccn3)n2N)c(OC)c1 | -2 | 8 | 1 | 73* | 102
Cc1cc(C)c(NC(=O)CSc2nc3ncc(Cl)cc3[nH]2)c(C)c1 | 3 | 26 | 0 | 102 | ·
CNC(=O)c1ccccc1C1(O)c2ccccc2CCc2ccccc21 | 0 | · | · | · | ·
CCOC(=O)N1CCN(S(=O)(=O)c2ccc(C(=O)Nc3sc4c(c3C(N)=O)CCN(CC)C4)cc2)CC1 | -1 | 23 | 0 | 73* | 102
COC(=O)[C@]1(Cc2ccccc2)NC=C(C(=O)c2ccccc2)[C@@H]1c1cccs1 | -1 | · | · | · | ·
Cc1[nH]c2ccc(C(=O)OC(C)C(=O)N(C)c3ccccc3)cc2c1C (stereo not given) | · | -5 | 1 | 98 | ·
NC(N)=Nc1nc(CSCC/C(N)=N/S(N)(=O)=O)cs1 | 0 | -10 | -2 | 72* | 97
O=C(Nc1c2c(nn1-c1ccc(Cl)cc1)CS(=O)(=O)C2)C1CC1 | -2 | 24 | 2 | 94 | ·
COc1ccc(C(=O)c2[nH]c(N)c(C(=O)c3c[nH]c4ccccc34)c2-c2ccc(OC)cc2)cc1 | 0 | · | · | · | ·
CC12CCC(C(=O)N(CCCCN3CCN(c4ccccn4)CC3)C1=O)C2(C)C (stereo not given) | -2 | -13 | 0 | 58* | 99
C#CCN1CC(COc2ccccc2)OCCS1(=O)=O (stereo not given) | -1 | · | · | · | ·
SMILES | PG9 Ab binder | Arrestin-AP2 inh | iPSC survival up | ABCB6 inh 2 | ABCB6 inh CP1
Cc1ccc(OC(=O)N(C)C[C@H]2OCc3cn(nn3)CCCC(=O)N([C@@H](C)CO)C[C@@H]2C)cc1 | 1 | · | · | · | ·
Cc1ccc(OCC(O)CNC(=O)c2ccccc2C(=O)O)cc1 (stereo not given) | 1 | -7 | -2 | 71* | 99
CCSc1n[nH]c(=O)n1C | 0 | · | · | · | ·
CC1(C(=O)Nc2cccnc2)Cc2c(-c3cccc(C(F)(F)F)c3)ccnc2O1 (stereo not given) | 1 | · | -1 | 94 | 97
O=C(Nc1cccc(Cl)c1)c1cnccn1 | -1 | 32 | -1 | 101 | ·
Cc1ccc(-n2nc3c(c2NC(=O)C2CCCC2)CS(=O)(=O)C3)cc1 | -1 | -2 | 0 | 10* | 95
CC(=O)c1cccc(NC(=O)CN2C(=O)NC3(CCCCCCC3)C2=O)c1 | 1 | 2 | 2 | 61* | 99
CCOC(=O)N1CCN(CC(=O)Nc2ccc(C)cc2)CC1 | -2 | -11 | -3 | 72* | 96
O=C(c1ccc(COc2ccccc2Br)o1)N1N=C(C(F)F)CC1(O)C(F)F (stereo not given) | 1 | 3 | 0 | 96 | 101
